Reference: ChEMBL document CHEMBL2203013, “Strategy for Imidazotetrazine Prodrugs with Anticancer Activity Independent of MGMT and MMR” (ACS Med Chem Lett, 2012)
The source made the active and inactive calls. The rule behind the calls is not given here.

Tests used:
[1] = system: HCT-116; test: Cytotoxicity against human HCT116 cells after 5 days by MTT assay; assay type: functional, cell-based; settings: for IC50: HCT-116, 120 h
[2] = system: A549; test: Cytotoxicity against human A549 cells after 5 days by MTT assay; assay type: functional, cell-based; settings: for IC50: A549, 120 h
[3] = system: A2780/CP70; test: (§1) Cytotoxicity against MMR-deficient human A2780/CP70 cells after 5 days by MTT assay in presence of 10 uM MGMT inactivator Patrin2; assay type: functional, cell-based
[4] = system: A2780; test: Cytotoxicity against human A2780 cells after 5 days by MTT assay in presence of 10 uM MGMT inactivator Patrin2; assay type: functional, cell-based
[5] = system: U-251; test: Cytotoxicity against human U251 cells after 5 days by MTT assay; assay type: functional, cell-based; settings: for IC50: U-251, 120 h
[6] = system: Nucleic Acid; test: Induction of Escherichia coli pBR322 DNA alkylation assessed as formation of covalent DNA adducts after 2 hrs by Taq polymerase DNA stop assay; assay type: nucleic-acid assay
[7] = system: DLD-1; test: Cytotoxicity against human DLD1 cells after 5 days by MTT assay; assay type: functional, cell-based; settings: for IC50: DLD-1, 120 h
[8] = system: Nucleic Acid; test: Binding affinity to Escherichia coli pBR322 DNA assessed as guanine-N7 alkylation on GC-rich region after 2 hrs by piperidine cleavage assay; assay type: nucleic-acid assay
[9] = system: A2780/CP70; test: Cytotoxicity against MMR-deficient human A2780/CP70 cells after 5 days by MTT assay; assay type: functional, cell-based
[10] = system: A2780; test: Cytotoxicity against human A2780 cells after 5 days by MTT assay; assay type: functional, cell-based
[11] = system: PANC-1; test: Cytotoxicity against human PANC1 cells after 5 days by MTT assay; assay type: functional, cell-based; settings: for IC50: PANC-1, 120 h
[12] = system: HT-29; test: Cytotoxicity against human HT-29 cells after 5 days by MTT assay; assay type: functional, cell-based; settings: for IC50: HT-29, 120 h
[13] = Prodrug conversion in citrate-phosphate buffer at pH 8 assessed as half life of compound; assay type: physicochemical
How it was run: (§2)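 Hydrolysis in citrate-phosphate buffers at 37 °C, followed by UV absorbance at 330 nm (loss of imidazotetrazine). k′ is a pseudo-first-order rate constant (×10–5 s–1), mean ± SD of three independent determinations; t1/2 given in hours.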

[14] = Prodrug conversion in citrate-phosphate buffer at pH 7.4 assessed as pseudo-first-order rate constant; assay type: physicochemical; how it was run: as §2
[15] = as §1; assay type: functional, cell-based; settings: A2780/CP70, 120 h
[16] = Prodrug conversion in citrate-phosphate buffer at pH 7.4 assessed as half life of compound; assay type: physicochemical; how it was run: as §2
[17] = Prodrug conversion in citrate-phosphate buffer at pH 4 assessed as pseudo-first-order rate constant; assay type: physicochemical; how it was run: as §2
[18] = Prodrug conversion in citrate-phosphate buffer at pH 8 assessed as pseudo-first-order rate constant; assay type: physicochemical; how it was run: as §2
[19] = Prodrug conversion in citrate-phosphate buffer at pH 4 assessed as half life of compound; assay type: physicochemical; how it was run: as §2
[20] = system: A2780; test: Ratio of IC50 for human A2780 cells to IC50 for MMR-deficient human A2780/CP70 cells in presence of 10 uM MGMT inactivator Patrin2; assay type: functional

Compound	IC50 [1]	IC50 [2]	Activity [3]	Activity [4]	IC50 [5]	Activity [6]	IC50 [7]	Activity [8]	Activity [9]	Activity [10]	IC50 [11]	IC50 [12]	t1/2 [13]	Drug metabolism [14]	t1/2 [16]	Drug metabolism [17]	Drug metabolism [18]	t1/2 [19]	Ratio IC50 [20]	Activity [1]	other results
N[C@@H](Cc1ccc(N(CCCl)CCCl)cc1)C(=O)O [MELPHALAN]	3 µM	3 µM	Active	Active	3 µM	Active	3 µM	Active	Active	Active	3 µM	3 µM									
Cn1nnc2c(C(N)=O)ncn2c1=O [TEMOZOLOMIDE]	> 250 µM	> 250 µM			> 250 µM		> 250 µM		Active	Active	> 250 µM	> 250 µM	0.42 h	14 ×10⁻⁵ /s	1.38 h	0.1 ×10⁻⁵ /s	46.2 ×10⁻⁵ /s	253 h	>27		IC50 [15]: > 250 µM; IC50 ([4]; A2780, 120 h): > 250 µM
Cc1ccc(N(CCn2nnc3c(C(N)=O)ncn3c2=O)CCn2nnc3c(C(N)=O)ncn3c2=O)cc1			Active	Active		Active		Active	Active	Active			0.43 h	14.4 ×10⁻⁵ /s	1.33 h	0.4 ×10⁻⁵ /s	45.1 ×10⁻⁵ /s	48.5 h	5.8	Active	Activity [2]: Active; Activity [5]: Active; Activity [7]: Active; Activity [11]: Active; Activity [12]: Active
Cc1ccc(N(C)CCn2nnc3c(C(N)=O)ncn3c2=O)cc1			Active	Active		Active		Active	Active	Active			0.39 h	15.2 ×10⁻⁵ /s	1.27 h	0.5 ×10⁻⁵ /s	49.5 ×10⁻⁵ /s	41.5 h	2.8	Active	Activity [2]: Active; Activity [5]: Active; Activity [7]: Active; Activity [11]: Active; Activity [12]: Active
NC(=O)c1ncn2c(=O)n(CCCl)nnc12			Active	Active					Active	Active											
